Test results: article PMC2233693 (The Journal of General Physiology, 2000)
Changes are numbered by the printed parent chain. Like-named read-outs stand apart in the source and are kept apart here.

Columns and labels:
Assay type in all cases: biochemical
[1] = molecular target: T1, wild-type bovine olfactory CNG channel (α3 subunit) (Bos taurus, UniProt Q03041); test: Blockage of macroscopic current by internal Ca2+, inside-out patches; conditions: read-out: K i for internal Ca2+ blockage, +80 mV, 1 mM cGMP, average
T1 sequence (Q03041 1-663): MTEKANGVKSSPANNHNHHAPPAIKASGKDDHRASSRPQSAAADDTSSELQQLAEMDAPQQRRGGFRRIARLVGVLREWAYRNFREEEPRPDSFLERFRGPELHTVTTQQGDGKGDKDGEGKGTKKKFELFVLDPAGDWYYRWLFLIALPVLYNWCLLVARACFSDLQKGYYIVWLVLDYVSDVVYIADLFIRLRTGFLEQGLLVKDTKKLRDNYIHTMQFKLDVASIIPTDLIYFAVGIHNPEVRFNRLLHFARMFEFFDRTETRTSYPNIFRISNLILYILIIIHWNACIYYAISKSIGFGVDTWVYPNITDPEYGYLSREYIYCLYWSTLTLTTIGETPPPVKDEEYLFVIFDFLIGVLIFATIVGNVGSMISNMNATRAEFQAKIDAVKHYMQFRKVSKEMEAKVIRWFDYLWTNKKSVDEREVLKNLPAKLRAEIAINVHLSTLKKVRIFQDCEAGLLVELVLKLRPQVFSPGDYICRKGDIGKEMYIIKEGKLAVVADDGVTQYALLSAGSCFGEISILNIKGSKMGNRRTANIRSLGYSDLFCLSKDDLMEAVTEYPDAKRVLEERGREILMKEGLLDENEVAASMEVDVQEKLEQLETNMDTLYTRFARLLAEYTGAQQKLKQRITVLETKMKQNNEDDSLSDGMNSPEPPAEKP

[2] = molecular target: T2, E340G mutant bovine olfactory CNG channel (Bos taurus, UniProt Q03041, E340G); test: External Ca2+ blockage of single-channel current, outside-out patches; conditions: for n (single-channel Ca2+ blockage): Fig. 7 patch
T2 sequence (Q03041 1-663 E340G): T1 sequence (Q03041 1-663) with E340G
Method in brief: (§1)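 Outside-out oocyte patches with cGMP in the pipette (wild-type 5 μM, E340G 1 mM) and increasing external Ca2+. Single-channel currents at +80 and −80 mV, filtered at 2 kHz, sampled at 10 kHz. Amplitudes from all-points histograms (30 s) fitted with summed Gaussians, normalised to divalent-free current, Hill-fitted for Ki and n. Two further patches per channel type.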

[3] = molecular target: T1, wild-type bovine olfactory CNG channel (α3 subunit); test: as above; conditions: for effect on single-channel current: 5 μM cGMP; for n (single-channel Ca2+ blockage): Fig. 7 patch
Method in brief: as §1

[4] = molecular target: T2, E340G mutant bovine olfactory CNG channel; test: Blockage of macroscopic current by internal Ca2+, inside-out patches; conditions: read-out: K i for internal Ca2+ blockage, +80 mV, 1 mM cGMP, average
[5] = molecular target: T3, E340Q mutant bovine olfactory CNG channel (Bos taurus, UniProt Q03041, E340Q); test: Estimate from current variance versus mean amplitude of macroscopic currents; conditions: estimated from variance/mean at various cGMP concentrations
T3 sequence (Q03041 1-663 E340Q): T1 sequence (Q03041 1-663) with E340Q
Method in brief: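 Single-channel amplitude not directly measurable. Assuming a single open state, current amplitude and maximal open probability were estimated from the relation between current variance and mean amplitude of macroscopic currents recorded at various cGMP concentrations, in patches from mRNA-injected Xenopus oocytes.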

[6] = molecular target: T3, E340Q mutant bovine olfactory CNG channel

In the case of `[Ca+2]` [Ca^2+], the Ki [1] is reported as 1000 ± 700 µM, the “effect on single-channel amplitude” value ([2]; 1 or even 10 mM external Ca2+, 1 mM cGMP) is reported as “only slightly reduced” and the “n (single-channel Ca2+ blockage)” value ([2]; +80 mV) is reported as 0.7. The “n (single-channel Ca2+ blockage)” value ([2]; −80 mV) was 0.8, the “effect on single-channel current” value ([3]; 50 μM external Ca2+, −80 mV) was “partial blockage” and the “effect on single-channel current” value ([3]; 1 mM external Ca2+, −80 mV) was “no current was detected”. The “n (single-channel Ca2+ blockage)” value ([3]; +80 mV) was 1, the “n (single-channel Ca2+ blockage)” value ([3]; −80 mV) was 1.1 and the Ki [4] was 1500 ± 400 µM.

For `Nc1nc2c(ncn2[C@@H]2O[C@@H]3COP(=O)(O)O[C@H]3[C@H]2O)c(=O)[nH]1` [cGMP], the maximal open probability [5] was 0.9, the “n(−80 mV), Hill coefficient” value ([6]; cGMP) was 2.7 ± 0.5 and the “I(−80 mV)/I(+80 mV)” value ([6]; cGMP-gated current) was 0.19 ± 0.06. For the same compound, the EC50 ([6]; read-out: K 1/2, cGMP, +80 mV) was 4 ± 1.2 µM, the EC50 ([6]; read-out: K 1/2, cGMP, −80 mV) was 5.6 ± 1.7 µM and the EC50 ([6]; read-out: K 1/2,cG, −80 mV, single patch, Fig. 1 fit) was 4.8 µM. The “n cG” value ([6]; −80 mV, single patch, Fig. 1 fit) was 2.4.
